# Source: PubChem BioAssay (Johns Hopkins Ion Channel Center)
# A selection: hits, their analogues and other compounds. The true share with any hit is near 3.1%.
# hERG rescue: hERG rescue from dofetilide block, primary screen, cell-based, CHO-hERG, FluxOR thallium flux, dofetilide IC70; Voltage-gated inwardly rectifying potassium channel KCNH2 (Homo sapiens), Q12809; dofetilide IC70 present; activation (rescue from dofetilide block), less the hit threshold, % at 10 µM; 310,000 compounds, 0.51% hits; AID 1511, 2009;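 active = activation above the mean of controls blocked by dofetilide plus 5 SD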;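 also: thallium influx through hERG after potassium depolarization seen as dye fluorescence rise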
# KCNK9 block: KCNK9 potassium channel inhibitors, primary screen, HEK293 cells, thallium flux; Potassium channel subfamily K member 9 (Homo sapiens), Q9NPC2; FluxOR thallium flux fluorescence; stronger effect = lower value; B-score at 10 µM; 310,000 compounds, 1.2% hits; AID 488922, 2010;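 active = ratio B-score over 3 SD below the library mean, with starting fluorescence within 5 SD of its mean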;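 also: negative B-score means less thallium flux so channel inhibition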
# KCNQ1 block: inhibitors of human KCNQ1 channel, primary screen, cell-based, thallium flux, high-throughput | Potassium voltage-gated channel subfamily KQT member 1 (Homo sapiens), P51787 | CHO-K1 KCNQ1, FluxOR thallium flux fluorescence; stronger effect = higher value | B-score at 10 µM | 310,000 compounds, 1.3% hits;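 active = compounds whose thallium flux B-score, printed positive for inhibition, exceeds three library SD while starting fluorescence stays within three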;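 also: channel opened by potassium depolarization with thallium stimulus after 20 min compound exposure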
# KCNK3 inh: human KCNK3 channel inhibitors, primary screen, CHO cells, FluxOR thallium flux, B-score | Potassium channel subfamily K member 3 (Homo sapiens), O14649 | FluxOR fluorescence; stronger effect = lower value | B-score at 10 µM | 340,000 compounds, 0.84% hits | AID 602410, 2012;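 active = B-score under library mean minus 4 SD, starting fluorescence ratio at most library mean plus 5 SD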;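 also: more negative B-score means stronger inhibition of thallium flux through KCNK3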
# KCNQ1 act: potentiators or activators of KCNQ1 channel, primary screen, cell-based, thallium flux, high-throughput | Potassium voltage-gated channel subfamily KQT member 1 (Homo sapiens), P51787 | CHO-K1 KCNQ1, thallium flux FluxOR fluorescence; stronger effect = higher value | B-score at 10 µM | 310,000 compounds, 0.35% hits | AID 2648, 2010;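 active = fluorescence ratio B-score, a plate-corrected score, at least three library SD, with initial intensity B-score within 5 SD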
#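 Assay system: CHO-K1 cells stably expressing KCNQ1; Medium: assay buffer with matched DMSO; Also added: K+/Tl+ depolarizing stimulus; Dosing: single dose; Timing: dye 90 min, compound 20 min, room temperature; Measured by: kinetic FluxOR thallium fluorescence, 10-s 1-Hz baseline, 110-s post-stimulus read; Read-out: peak-minus-minimum fluorescence over initial fluorescence, negative-control normalized, B-scored.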
# KCNK9 block conf: KCNK9 potassium channel inhibitors, confirmation, HEK293 cells, thallium flux, duplicate; FluxOR thallium flux fluorescence; AID 492992, 2010; 4,900 compounds, 43% hits; inhibition, % at 10 µM; shares compounds with KCNK9 block;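 active = thallium signal inhibited by more than 5 SD of the compound-free buffer control wells, on both duplicate plates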;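 also: 0% = assay buffer control wells without compound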
# Kir21 sel: mouse Kir2.1 channel inhibition, confirmation, selectivity assay for KCNK9 modulator project, cell-based, HEK293, thallium flux; AID 492993, 2010; Kir2.1 cells, FluxOR thallium flux fluorescence; 4,900 compounds, 4% hits; inhibition, % at 10 µM; shares compounds with KCNK9 block;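 active = thallium signal drop more than 5 SD beyond the mean of the no-compound control wells, seen in both duplicate plates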;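 also: signal is fluorescence rise after thallium addition divided by baseline fluorescence; plate controls were assay buffer only for no effect and full block by chlorpromazine control for full effect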
# Target sequence (P35561 whole entry, looked up): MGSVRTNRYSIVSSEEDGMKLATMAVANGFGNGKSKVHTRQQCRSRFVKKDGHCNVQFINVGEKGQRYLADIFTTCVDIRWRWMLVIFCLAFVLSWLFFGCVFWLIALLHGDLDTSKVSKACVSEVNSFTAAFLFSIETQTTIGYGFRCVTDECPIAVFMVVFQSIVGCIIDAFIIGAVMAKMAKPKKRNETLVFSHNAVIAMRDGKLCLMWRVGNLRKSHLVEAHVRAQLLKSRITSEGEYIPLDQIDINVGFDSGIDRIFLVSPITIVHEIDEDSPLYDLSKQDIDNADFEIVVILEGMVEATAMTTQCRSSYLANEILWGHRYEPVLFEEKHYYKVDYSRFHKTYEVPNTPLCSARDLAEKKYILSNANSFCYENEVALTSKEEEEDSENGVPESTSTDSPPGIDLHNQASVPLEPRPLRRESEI
# KCNK9 uninduced: thallium flux in non-induced HEK293 cells, confirmation, counter-screen for KCNK9 inhibitor project, cell-based, second counter screen, non-induced KCNK9-HEK293 | FluxOR thallium flux | 4,900 compounds, 40% hits | inhibition, % at 10 µM | AID 492997, 2010 | shares compounds with KCNK9 block;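 active = thallium signal drop beyond 5 SD of the untreated control mean, on both duplicate plates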;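 also: plate controls were buffer only IC0 wells for no effect and SID17386958 at its maximal inhibitory level for full effect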
# * hit, by the source's call; i = inactive; / = not tested or not shown.
SMILES,hERG rescue,KCNK9 block,KCNQ1 block,KCNK3 inh,KCNQ1 act,KCNK9 block conf,Kir21 sel,KCNK9 uninduced
COc1ccc(C(=O)N(Cc2nc(-c3ccc(C)cc3)no2)C2CCCCC2)cc1OC,-1,i,i,i,i,i,i,i
CC(C)c1ccc(C(=O)NNC(=O)C2C3CCC(C3)C2C(=O)O)cc1 (configuration not stated),-4,i,i,/,i,/,/,/
CN(C)C(CNc1ncnc2sc3c(c12)CCCCC3)c1ccco1 (configuration not stated),-4,i,i,i,i,i,i,i
Cc1cccc(C2(c3cccc(C)c3)OC(=O)c3ccccc32)c1,-13,-19*,i,i,i,78%*,i,43%*
c1ccc(C2Nc3ccccc3C3OCCCC23)cc1 (configuration not stated),-5,i,i,i,i,i,i,i
COc1cccc(CN(C)Cc2nc(Cc3ccccc3Cl)no2)c1,-6,i,i,i,i,i,i,i
O=C1CC/C=C\C[C@@H](CC(=O)N(CCO)Cc2ccccc2)C(=O)N[C@H](Cc2c[nH]c3ccccc23)CO1,/,/,/,i,/,/,/,/
COc1ccc(S(=O)(=O)N(C)c2ccc(C(=O)Nc3c(C)n(C)n(-c4ccccc4)c3=O)cc2)cc1,-11,i,i,i,i,/,/,/
COC(=O)c1c(C)[nH]c(C(=O)C(C)OC(=O)c2c(C)noc2C)c1C (configuration not stated),/,/,/,i,/,/,/,/
O=C(/C=C/c1ccco1)NC(=S)Nc1cccc(-c2nc3ccccc3s2)c1,-11,i,i,i,i,i,i,i
Cc1ccc(CN2CCc3c(OCc4ccc(F)cc4)cccc3C2=O)cc1,-11,-13*,i,i,i,71%*,i,42%*
CCOc1ccc(CCNC(=O)COC(=O)c2ccc(OC(C)C)cc2)cc1OCC,-12,i,i,i,i,/,/,/
CCn1ncc(CN2CCCC(C(=O)c3cccc(OC(C)C)c3)C2)c1C (configuration not stated),-9,i,i,i,i,i,i,i
Cc1[nH]c(=O)[nH]c(=O)c1NS(=O)(=O)c1ccc2c(c1)CCCC2,-3,i,i,i,i,/,/,/
N#Cc1c([N+](=O)[O-])cc([N+](=O)[O-])cc1S(=O)(=O)Cc1ccccc1,/,/,/,i,/,/,/,/
Cc1onc(-c2c(F)cccc2Cl)c1C(=O)N(C)CCc1ccccn1,-6,i,i,i,i,/,/,/
CN(Cc1ccccc1F)C(=O)CCNC(=O)c1ccc(C(C)(C)C)cc1,/,/,/,i,/,/,/,/
C[C@H](CO)N1C[C@H](C)[C@@H](CN(C)C(=O)Nc2ccc3c(c2)OCO3)Oc2ccc(NC(=O)Nc3ccc4c(c3)OCO4)cc2C1=O,/,/,/,i,/,/,/,/
Cc1ccc(N(CC(=O)NC(C)C)C(=O)CCC(=O)Nc2nccs2)c(C)c1,-6,i,i,i,i,/,/,/
COc1ccc(CN2CCN(Cc3cccc(Oc4ccccc4)c3)CC2)c(OC)c1OC,-14,i,i,i,i,i,i,i
CCOC(=O)[C@@H]1[C@H]2COc3ccc(Br)cc3[C@H]2N2C(=O)N(c3ccc(Br)cc3)C(=O)[C@]12C,-10,-16*,i,i,i,70%*,i,28%*
O=C(Nc1cccc2ccccc12)c1cn(-c2ccccc2)nc1-c1cccs1,-12,-10*,i,-9.5*,i,50%*,i,24%*
c1ccc(Sc2ncnc3ccccc23)cc1,-9,i,i,i,i,/,/,/
O=c1c2c3c(sc2n(CCN2CCCCC2)c(=O)n1Cc1ccco1)CCCCC3,-14,i,i,i,i,i,i,i
COc1cccc(OC)c1NC(=O)Cn1nc(C)c2ccccc2c1=O,1,i,i,i,i,/,/,/
SMILES,hERG rescue,KCNK9 block,KCNQ1 block,KCNK3 inh,KCNQ1 act,KCNK9 block conf,Kir21 sel,KCNK9 uninduced
O=C(CSCc1ccccc1)Nc1ccc2c(c1)OCO2,-4,i,i,i,i,/,/,/
CCCCC(=O)Nc1ccccc1C(=O)OCC(=O)c1ccc2c(c1)OCCO2,-9,-19*,i,i,i,78%*,i,43%*
COc1ccc(C2Nc3ccccc3C(=O)N2Cc2ccco2)cc1COc1ccccc1F (configuration not stated),-7,-9*,i,i,i,46%*,i,34%*
Cc1ccncc1CNC(=O)c1ccccc1,/,/,/,i,/,/,/,/
Cc1cc(C)cc(CC2CC(=O)N(c3ccc4c(c3)OCCO4)C2=O)c1 (configuration not stated),-3,i,i,i,i,i,i,i
Cc1cc(C)c2nc(N(CCN(C)C)C(=O)c3ccc4ccccc4c3)sc2c1,-11,i,i,i,i,i,i,i
Cc1ccc(NC(=S)NCc2ccc3c(c2)OCO3)cc1,-7,i,i,i,i,/,/,/
CCOC(=O)c1ccc(-c2c(-c3ccc4c(c3)OCO4)noc2-c2ccsc2)cc1F,-13,i,i,i,i,/,/,/
Cc1cccc(CNC(=O)c2ccc3c(c2)N(C)CCS3)c1,-11,i,i,i,i,/,/,/
O=C(Nc1cscc1S(=O)(=O)c1ccc(Cl)cc1)c1ccccc1Cl,-11,i,i,i,i,/,/,/
COC(=O)c1ccccc1C(=O)N1CCCC(C(=O)c2ccc(OC)c(OC)c2)C1 (configuration not stated),-8,i,i,i,i,/,/,/
O=C1C2C(c3cccc(/C=C/c4ccccc4)c3)CC=CC2C(c2ccc3ccccc3c2)N1Cc1ccccc1 (configuration not stated),-8,i,i,i,i,/,/,/
CN(C)S(=O)(=O)c1ccc(N2CCCC2)c(C(=O)Nc2ccccc2OC(F)F)c1,-8,i,i,i,i,i,i,i
